Test results published in publication PMC12765261 (Journal of Pharmaceutical Analysis, 2025).
Structures can show the parent of a compound that is named as a salt.

Legend:
Hygroscopicity test = type: physicochemical; conditions: 25 °C/80% RH for 24 h
Procedure, shortened: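 Co-amorphous samples were held at 25 °C/80% RH for 24 h, and percentage weight gain was calculated, n = 3. Pharmacopeial criteria were applied: a gain above 2% but below 15% counts as hygroscopic.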

Stability experiments = type: physicochemical; conditions: 75% RH for 5 and 10 days
[1] = system: GLUT4 expression in HepG2 cells; experiment: GLUT4 immunofluorescence; type: cell-based; conditions: 2 h pre-treatment before HGHI incubation
Procedure, shortened: (§1)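 Before the high-glucose/high-insulin step (30 mM glucose, 5 μM insulin, 30 h), cells were pre-treated for 2 h with the PI3K inhibitor LY294002 or the AMPK inhibitor dorsomorphin. They then received test compounds at varying concentrations for 24 h. GLUT4 was immunostained with a rabbit polyclonal primary and a fluorescein-conjugated secondary, with DAPI for nuclei. Cells were imaged by confocal microscopy and GLUT4 signal was quantified.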

[2] = system: GLUT4 expression in H9c2 cells; experiment: GLUT4 immunofluorescence; type: cell-based; conditions: 2 h pre-treatment before HGHI incubation
Procedure, shortened: as §1

H9c2 cells = experiment: Cytotoxicity, MTT assay under HGHI conditions; type: cell-based; conditions: 24 h
Procedure, shortened: (§2)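 Cell lines were kept in DMEM (25 mM glucose, 10% FBS, 1% penicillin/streptomycin) at 37 °C and 5% CO2. Insulin resistance was induced with 30 mM glucose plus 5 μM insulin for 30 h. Cells were then exposed for 24 h under these conditions to a range of concentrations of the single components, a physical mixture or the co-amorphous system. Viability was read by MTT, n = 3, mean ± SD.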

HepG2 cells = experiment: Cytotoxicity, MTT assay under HGHI conditions; type: cell-based; conditions: 24 h
Procedure, shortened: as §2

| SMILES | Percentage of weight gain (hygroscopicity) (Hygroscopicity test) | Phase stability under high humidity (XRD) (Stability experiments) | Effect of inhibitor on GLUT4 fluorescence induced by COA-I [1] | Effect of inhibitor on GLUT4 fluorescence induced by COA-I [2] | Concentrations showing cytotoxicity (H9c2 cells) | Concentrations showing cytotoxicity (HepG2 cells) |
| --- | --- | --- | --- | --- | --- | --- |
| CCOc1ccc(Cc2cc([C@@H]3O[C@H](CO)[C@@H](O)[C@H](O)[C@H]3O)ccc2Cl)cc1 [DAP, Dapagliflozin] | 5.36% | remained amorphous | – | – | – | – |
| c1cc(-c2cnn3cc(-c4ccc(OCCN5CCCCC5)cc4)cnc23)ccn1 [compound C, dorsomorphin (compound C) dihydrochloride] | – | – | attenuated | attenuated | – | – |
| O=c1cc(N2CCOCC2)oc2c(-c3ccccc3)cccc12 [LY294002] | – | – | attenuated | attenuated | – | – |
| CCc1ccc(CCOc2ccc(CC3SC(=O)NC3=O)cc2)nc1 (stereo not drawn) [PIO, Pioglitazone] | 0.86% | – | – | – | higher than 10 μM | higher than 10 μM |
